# This is a sample that favours compounds with a hit; in the whole collection about 2.9% have one here.
# RanGTP-Impb inh – disruptors of Ran-importin-beta complex formation – biochemical, FRET, CFP-Ran, YFP-importin-beta, homogeneous, primary screen; inhibition, % (test concentration not listed); cell-free CFP-Ran/YFP-importin-beta FRET ratio; 300,000 compounds, 1.1% hits; AID 2216;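 active = more than half of the replicate wells show a fall in the fluorescence ratio signal beyond about 16%, limit read from the data, passing the limit was not always enough; inconclusive = exactly half of the replicate wells pass the set limit; inactive = fewer than half of replicates pass the limit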;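 also: 0% = DMSO wells and 100% = Ran loaded with GDP instead of GTP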
# Runt-SMMHC FRET – blocks binding of human RUNX1 Runt domain to CBFb-SMMHC. Q01196+Q13951. Cerulean-Runt/Venus-CBFb-SMMHC FRET ratio 530/480, 1 h. inhibition, % at 20 µM. 220,000 compounds, 0.74% hits;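 active = mean inhibition across duplicate retests at 20 µM reaching about 50%, limit read from the data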;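 also: 0% = DMSO wells and 100% = wells with excess untagged CBFb-SMMHC; inhibitors lower the FRET ratio by blocking Runt binding to CBFb-SMMHC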
# Runt-CBFb FRET – blocks binding of human RUNX1 Runt domain to CBFb; Q01196+Q13951; Cerulean-Runt/Venus-CBFb FRET ratio 530/480, 1 h; inhibition, % at 20 µM; 220,000 compounds, 0.46% hits;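 active = inhibition over about 50% at 20 µM in the single-dose screen, limit read from the data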;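 also: 0% = DMSO wells and 100% = excess unlabeled CBFb competitor control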
#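 Assay system: Cerulean-Runt domain / Medium: Tris 50 mM pH 7.5, KCl, K2SO4, 0.01% BSA / Timing: protein complex preformed 1 h, compound exposure 1 h, room temperature, dark / Measured by: FRET, excitation 422 nm, emission at 530 and 480 nm / Evaluation: loss of energy transfer signal / Control set: 5 µM unlabeled CBFb as full-inhibition high control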
# PfM18AAP inh-1 – PfM18AAP enzyme inhibition; recombinant PfM18AAP, H-Glu-NHMec fluorogenic cleavage; inhibition, % at 7.35 µM; 290,000 compounds, 1.2% hits; AID 1822;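 active = inhibition above the campaign mean inhibition over all tested compounds plus 3 SD, cut at about 28% in these data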;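 also: 0% = plate median of test compound wells and 100% = 2 mM ZnCl2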
# RBBP9 inhibitor – inhibitors of human serine hydrolase RBBP9; recombinant RBBP9, FP-Rh probe fluorescence polarization; 220,000 compounds, 0.2% hits; inhibition, % at 7.94 µM; O75884;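 active = inhibition above the campaign mean of all tested compounds plus 3 SD, cut at about 14% in these data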;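 also: plate controls were DMSO wells with RBBP9 for no effect and wells lacking RBBP9 protein for full effect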
#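 system = RBBP9 protein | input = RBBP9 at 2.5 µM in dispensed solution, before mixing | measured by = fluorescence polarization (mP), excitation 525 nm, emission 598 nm | incubation = enzyme-compound preincubation 30 min, then probe labeling 45 min, 25 °C | buffer or medium = Tris-NaCl-Pluronic buffer, pH 8.0 | compound = single dose 7.94 µM | also added = FP-Rh probe, 375 nM dispensing solution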
# Hck-Nef inh – blocks Nef-activated human Hck kinase; P08631; 220,000 compounds, 0.68% hits; Recombinant Hck-YEEI plus Nef, Z-Lyte FRET kinase assay; inhibition, % at 20 µM;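 active = Hck-Nef kinase inhibition above about 50%, limit read from the data; inactive = inhibition below that limit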;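 also: 0% = DMSO with Hck plus Nef and 100% = Hck alone without Nef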
# Target sequence (P08631 whole entry, looked up): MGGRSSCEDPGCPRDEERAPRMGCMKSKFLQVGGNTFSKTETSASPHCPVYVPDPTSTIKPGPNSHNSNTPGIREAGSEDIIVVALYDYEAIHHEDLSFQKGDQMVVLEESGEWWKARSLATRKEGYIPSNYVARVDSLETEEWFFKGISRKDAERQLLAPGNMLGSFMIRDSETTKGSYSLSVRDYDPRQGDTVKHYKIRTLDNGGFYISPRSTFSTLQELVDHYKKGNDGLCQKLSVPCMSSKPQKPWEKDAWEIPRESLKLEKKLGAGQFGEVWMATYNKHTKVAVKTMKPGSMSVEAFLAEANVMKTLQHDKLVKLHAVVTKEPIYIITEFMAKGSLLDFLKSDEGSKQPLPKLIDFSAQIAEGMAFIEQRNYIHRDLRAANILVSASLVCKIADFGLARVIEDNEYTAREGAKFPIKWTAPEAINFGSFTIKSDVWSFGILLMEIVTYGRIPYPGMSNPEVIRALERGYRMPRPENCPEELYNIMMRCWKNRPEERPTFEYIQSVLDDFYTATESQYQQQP
# PfM18AAP inh-2 – confirmation of Plasmodium falciparum M18 aspartyl aminopeptidase inhibitors | shares compounds with PfM18AAP inh-1 | recombinant PfM18AAP, H-Glu-NHMec fluorogenic cleavage | inhibition, % at 7.35 µM | 2,400 compounds, 28% hits;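 active = mean inhibition over replicate wells above the hit cutoff set for the earlier primary screen, cut at about 29% in these data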;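 also: 0% = median of test compound wells and 100% = 2 mM ZnCl2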
# CTSL1 confirm – Cathepsin L (human) inhibition, confirmation. shares compounds with PfM18AAP inh-1. purified cathepsin L1, Z-Leu-Arg-MCA fluorescence. inhibition, % at 5.96 µM. 2,400 tested, under 10 active;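 active = average inhibition across replicates above the hit cutoff set in the earlier primary screen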;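 also: 0% = median of test compound wells and 100% = Z-Phe-Ala-diazomethylketone 1 µM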
# Starred values were filed as active, the others as inactive; u = inconclusive; x = no result shown.
SMILES,RanGTP-Impb inh,Runt-SMMHC FRET,Runt-CBFb FRET,PfM18AAP inh-1,RBBP9 inhibitor,Hck-Nef inh,PfM18AAP inh-2,CTSL1 confirm
CCOC(=O)CNC(=S)n1ncnc1N,u,-3.1,2.2,57.8*,0.5,1.8,-13.6,1.7
CCOC(=O)c1sc2nc(N3CCOCC3)c3c(c2c1N)CC(C)(C)N(C)C3,-3.9,1.0,-0.1,-9.0,-11.7,12.7,x,x
NC(=O)c1ccsc1NC(=O)COC(=O)c1cc(Cl)ccc1O,7.3,x,x,x,x,x,x,x
Cc1c(O)ccc(-c2[nH]ncc2-c2nc3ccccc3s2)c1O,3.0,-4.4,-1.5,10.7,1.7,0.3,x,x
Oc1ccc(/C=N/n2cc(-c3ccccc3)[nH]c2=S)cc1,-5.2,36.3,21.5,61.1*,-7.8,23.9,41.5*,4.2
COC(=O)c1cc(NC(=O)c2cccs2)ccc1N1CCOCC1,0.6,x,x,2.5,1.7,15.7,x,x
CC1CN(c2cc(=O)n(-c3ccccc3)c(=O)[nH]2)CC(C)O1 (stereo unspecified),13.3,-3.5,3.6,-4.8,-0.2,-5.4,x,x
Cc1ccc(C(=O)NCCc2nnc3ccc(NCc4ccc5c(c4)OCO5)nn23)cc1,-1.8,x,x,-5.3,x,x,x,x
Cc1cccn2c(CNCCc3ccco3)c(C(=O)N3CCOCC3)nc12,-0.8,x,x,16.3,x,x,x,x
CCOc1cc(C2C(C(=O)c3ccc(C)cc3)=C(C(=O)OC)Nc3nnnn32)ccc1O (stereo unspecified),-2.3,-21.8,-2.0,56.9*,-4.6,-2.1,-25.5,-0.3
COc1ccccc1N1CCN(C(=S)Nc2ccc(S(=O)(=O)N3CCOCC3)cc2)CC1,-3.4,1.1,-1.1,32.3*,-1.5,-14.5,-48.2,1.9
O=C1NC(=O)C(c2ccccc2[N+](=O)[O-])=C1Nc1ccc(O)c(Cl)c1,3.4,x,x,40.3*,x,x,-81.0,-3.6
COc1cc(/C=N/NC2=NCCCCC2)ccc1O,-1.6,7.0,4.9,3.9,-8.1,22.6,x,x
O=C(O)c1ccc(S(=O)(=O)c2ccc3c(c2)C(=O)N(c2ccc(O)cc2)C3=O)cc1,0.8,-0.7,1.2,33.4*,-0.2,34.2,-49.2,-0.9
COC(=O)c1cc2c(=O)n3ccccc3nc2n(Cc2cccnc2)c1=N,-0.3,x,x,12.4,-3.2,46.9,x,x
COC(=O)Cc1ccc(O)c(N)c1,1.0,-1.3,12.9,54.1*,1.9,6.0,60.9*,-0.4
Oc1ccc(/C=N/NC(=S)NCCN2CCOCC2)c(O)c1,3.0,16.2,8.8,52.1*,-5.4,2.6,27.4,12.2
Nc1nncn1C(=O)c1ccc(Cl)cc1Cl,2.2,-2.3,-2.0,37.1*,-7.3,3.7,51.1*,-1.0
O=C(Nc1ccccc1)C1=C[C@@H](c2coc3ccccc3c2=O)C[C@@H](OCc2ccc(CO)cc2)O1,3.2,-1.4,-2.1,1.0,-0.9,6.5,x,x
CCN1C(C)=C(C)S/C1=C1\SC(=S)N(N)C1=O,3.8,8.3,13.9,75.5*,-9.6,20.1,-19.9,1.5
O=C(NC1CCCCC1)C(c1ccncc1)N(Cc1ccc2c(c1)OCO2)C(=O)C(F)(F)F (stereo unspecified),4.6,10.7,7.7,41.1*,-6.4,4.3,16.2,9.0
CCCc1ccc(OCC(=O)O)cc1,1.1,-1.6,2.0,-3.5,0.2,0.4,x,x
CCc1cccc(NC(=O)C2CCCN2C(=O)Nc2ccc(C)cc2)c1 (stereo unspecified),-0.5,x,x,-8.5,x,x,x,x
CCOC(=O)NNc1ccc(C(F)(F)F)cn1,3.0,2.1,0.6,55.7*,-6.7,9.3,35.3*,-5.0
COc1ccc(Cl)cc1S(=O)(=O)Nc1ncn[nH]1,5.9,x,x,23.1,x,x,x,x
CCCC1=C(C(=O)OCC)C(c2ccccc2OC)NC(=O)N1 (stereo unspecified),6.2,6.2,-2.5,-3.9,-4.5,1.8,x,x
CCN1CCN(c2sc(S(C)(=O)=O)nc2S(=O)(=O)c2ccc(C)cc2)CC1,-4.1,x,x,6.3,x,x,x,x
CCN(CC(=O)NCc1cccs1)C(=O)c1ccc(NS(=O)(=O)c2cccc([N+](=O)[O-])c2)cc1,3.1,x,x,x,x,x,x,x

# Assay outcomes deposited in PubChem by several laboratories.
